In ChEMBL document CHEMBL1123024, “5,6-Diaryl-2,3-dihydroimidazo[2,1-b]thiazoles: a new class of immunoregulatory antiinflammatory agents” (1985) one finds ED25 and Change data, which are given here for 14 compounds.

The structures appear in SMILES notation.

Test [1] is filed under the species Rattus norvegicus. Description: animal or person.
Test [2] is filed under the species Rattus norvegicus. Description: animal or person. This is another data set of the same source.
For test [3], the species on record is Rattus norvegicus. Description: animal or person. The source holds these as a separate data set.
For test [4], the species on record is Mus musculus. The test can be described thus: Immunoregulatory activity against oxazolone induced mouse contact sensitivity was evaluated as percent change. The test is classed as functional. The method, boiled down:
(§1)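 Male C57B1/6 mice were sensitized with 0.1 mL of 5% oxazolone in absolute ethanol on the clipped abdomen. At 45 h the left hind leg was challenged with 5% oxazolone. Compound was given po in 0.5% tragacanth. Edema was read plethysmographically 24 h later as left minus right leg volume. Six mice vs eight controls; Student's t test.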

For test [5], the system named is Rattus norvegicus. Description: The compound was tested for percent change in nonimmune L16 inflammatory lesions in rat adjuvant-induced arthritis at 50 mg/kg. It is filed as functional. The method, boiled down:
(§2)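 Male Wistar rats received 0.75 mg M. butyricum in paraffin oil intradermally into the left hindpaw. Compounds were given daily po in 0.5% tragacanth from the injection day for 17 days, skipping days 4, 5, 11 and 12. Leg volumes were read by mercury displacement: left leg on day 3, both legs on day 16. Eight treated rats vs 16 vehicle controls; Student's t test. ED25 is the dose giving a 25% volume decrease, from at least three doses, with 95% limits by Fieller's theorem.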

Test [6] has as its system Rattus norvegicus. Description: The compound was tested for percent change in nonimmune L3 inflammatory lesions in rat adjuvant-induced arthritis at 50 mg/kg. It is filed as functional. The essentials:
as §2

The subject of test [7] is Rattus norvegicus. The test can be described thus: The compound was tested for percent change in immune R16 inflammatory lesions in rat adjuvant-induced arthritis at 50 mg/kg; the % change was Not Significant. The test is classed as functional. The essentials: as §2
In test [8] the test system is Rattus norvegicus. The test can be described thus: The compound was tested for percent change in immune R16 inflammatory lesions in rat adjuvant-induced arthritis at 50 mg/kg. The test is classed as functional. The essentials: as §2
Test [9] concerns Rattus norvegicus. The test can be described thus: The compound was tested for percent change in nonimmune L3 inflammatory lesions in rat adjuvant-induced arthritis at 50 mg/kg; the %change is Not statistically significant. The test is classed as functional. The method, boiled down: as §2
The subject of test [10] is Rattus norvegicus. Description: Compound was tested by carrageenan-induced paw edema for percent change in paw volume of control sham operated rats at 50 mg/kg; the %change is Not statistically significant. The test is classed as functional. The essentials:
(§3)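 Normal, adrenalectomized or sham-operated Lewis rats were dosed po in 0.5% tragacanth, hydrated. 1 h later paw volume was read, then […] of 1% carrageenan in 0.9% saline was injected into the right hindpaw plantar surface. Volume was re-read at 3 h. Percent change, treated vs control; Student's t test.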
A general note: The carrageenan paw model is a standard test of acute inflammation.

The species entered for test [11] is Mus musculus. The test can be described thus: Immunoregulatory activity against oxazolone induced mouse contact sensitivity was evaluated as percent change; the % change was not statistically significant. The test is classed as functional, organism-based. The essentials:
as §1

Test [12] concerns Rattus norvegicus. Description: The compound was tested for percent change in nonimmune L3 inflammatory lesions in rat adjuvant-induced arthritis at 50 mg/kg; the % change was not statistically significant. It is filed as functional. The essentials: as §2
Test [13] relates to Rattus norvegicus. Description: The compound was tested for percent change in immune R16 inflammatory lesions in rat adjuvant-induced arthritis at 50 mg/kg; the % change was not statistically significant. The test is classed as functional. The method, boiled down:
as §2

The species entered for test [14] is Mus musculus. Description: Immunoregulatory activity against mouse contact sensitivity was evaluated as percent change. It is filed as functional. The method, boiled down: as §1
In test [15] the test system is Rattus norvegicus. The test can be described thus: Percent change in immune R16 inflammatory lesions in rat adjuvant-induced arthritis at 50 mg/kg. It is filed as functional. The essentials:
as §2

The test system of test [16] is Rattus norvegicus. The test can be described thus: Compound was tested by carrageenan -induced paw edema for percent change in paw volume of control sham operated rats at 100 mg/kg. The test is classed as functional. The method, boiled down:
as §3

The test system of test [17] is Rattus norvegicus. Description: Compound was tested by carrageenan -induced paw edema for percent change in paw volume of control sham operated rats at 50 mg/kg. It is filed as functional. The essentials:
as §3

The test system of test [18] is Rattus norvegicus. Description: Percent change in nonimmune L16 inflammatory lesions in rat adjuvant-induced arthritis at 50 mg/kg. It is filed as functional. The method, boiled down:
as §2

The subject of test [19] is Rattus norvegicus. Description: Percent change in nonimmune L3 inflammatory lesions in rat adjuvant-induced arthritis at 50 mg/kg. The test is classed as functional. The method, boiled down: as §2
The subject of test [20] is Mus musculus. Description: Immunoregulatory activity against oxazolone induced mouse contact sensitivity was evaluated as percent change at a dose of 10 mg/kg. The test is classed as functional. The essentials: as §1
Test [21] relates to Mus musculus. The test can be described thus: Change in paw edema in methotrexate-suppressed oxazolone -induced contact sensitivity in mice at 5 mg/kg; % change was not statistically significant. It is filed as functional.
Test [22] relates to Rattus norvegicus. Description: Compound was tested by carrageenan -induced paw edema for percent change in paw volume of control sham operated rats. It is filed as functional. The method, boiled down: as §3
Test [23] deals with Rattus norvegicus. The test can be described thus: Compound was tested by carrageenan -induced paw edema for percent change in paw volume on treated vs. control adrenalectomized rats. It is filed as functional. The method, boiled down:
as §3

The species named for test [24] is Rattus norvegicus. The test can be described thus: Inhibition of secondary nonimmune L16 inflammatory lesions was measured; activity value ranges from 0.19 - 0.79. The test is classed as functional. The essentials: as §2
Test [25] is filed under the species Rattus norvegicus. Description: Inhibition of immune R16 inflammatory lesions was measured.; activity value ranges from 0.17 - 1.73. It is filed as functional. The method, boiled down: as §2
Test [26] is filed under the species Rattus norvegicus. Description: Inhibition of primary nonimmune L3 inflammatory lesions was measured. The test is classed as functional. The method, boiled down:
as §2

Test [27] relates to Mus musculus. The test can be described thus: Change in paw edema in oxazolone -induced arthritic mice at 5 mg/kg.
For test [28], the system named is Mus musculus. The test can be described thus: Change in paw edema in methotrexate-suppressed oxazolone -induced contact sensitivity in mice at 50 mg/kg. The test is classed as functional.
The test system of test [29] is Rattus norvegicus. Description: Change in 19S hemagglutinination titers in adjuvant-induced arthritic rats at 50 mg/kg. The test is classed as functional.
The test system of test [30] is Rattus norvegicus. The test can be described thus: Change in 7S hemagglutinination titers in adjuvant-induced arthritic rats at 50 mg/kg. It is filed as functional.
Test [31] concerns Rattus norvegicus. The test can be described thus: Compound was tested by carrageenan -induced paw edema for percent change in paw volume of control in adrenalectomized operated rats at 50 mg/kg. The test is classed as functional. The method, boiled down: as §3
The species named for test [32] is Rattus norvegicus. The test can be described thus: Inhibition of immune, R16 inflammatory lesions was measured. The test is classed as functional. The essentials: as §2
For test [33], the species on record is Rattus norvegicus. The test can be described thus: Inhibition of primary nonimmune, L3 inflammatory lesions was measured. It is filed as functional. The essentials: as §2
The species entered for test [34] is Rattus norvegicus. Description: Inhibition of secondary nonimmune, L16 inflammatory lesions was measured. The test is classed as functional. The essentials:
as §2

Test [35] has as its system Mus musculus. The test can be described thus: Change in paw edema in oxazolone -induced arthritic mice at 50 mg/kg.
Test [36] concerns Rattus norvegicus. The test can be described thus: The compound was tested for percent change in nonimmune L16 inflammatory lesions in rat adjuvant-induced arthritis at 50 mg/kg; the %change is Not statistically significant. It is filed as functional. The method, boiled down: as §2
Test [37] concerns Rattus norvegicus. Description: The compound was tested for percent change in immune R16 inflammatory lesions in rat adjuvant-induced arthritis at 50 mg/kg; the %change is Not statistically significant. It is filed as functional. The essentials:
as §2

For test [38], the species on record is Mus musculus. Description: Immunoregulatory activity against oxazolone induced mouse contact sensitivity was evaluated as percent change; the % change in Not statistically Significant. The test is classed as functional. The essentials:
as §1

Test [39] relates to Rattus norvegicus. Description: Compound was tested by carrageenan -induced paw edema for percent change in paw volume of control sham operated rats at 50 mg/kg; the % change was Not statistically significant. The test is classed as functional. The essentials: as §3

For `c1ccc([C@H]2CN3CCSC3=N2)cc1` [LEVAMISOLE], the ED25 was 127 mg/kg in test [1], 44.4 mg/kg in [2] and 73.4 mg/kg in test [3].

In the case of `COc1ccc(-c2nc3n(c2-c2ccc(OC)cc2)CCS3(=O)=O)cc1`, the Change in [4] was 95%; in test [5], -12%; in [6], -11%; in test [7], -7%.

Regarding `O=S1(=O)CCn2c1nc(-c1ccc(F)cc1)c2-c1ccc(F)cc1`, the Change is 20% in test [4]; -34% in test [8]; -17% in [5]; -6% in [9]; 3% in test [10].

Turning to `COc1ccc(-c2nc3sccn3c2-c2ccc(OC)cc2)cc1`, the Change result in test [11] was “Not significant”; in test [5], -9%; in test [12] it was -6%; in test [13], 0%.

For `Cl.Fc1ccc(-c2nc3n(c2-c2ccc(F)cc2)CCS3)cc1`, the Change is recorded as 79% in test [14]; -49% in [15]; 6% in test [16]; -9% in [17]; -36% in [18]; -39% in test [19].

In the case of `COc1ccc(-c2nc3n(c2-c2ccc(OC)cc2)CC[S+]3[O-])cc1` (stereo not given), the Change was 76% in test [20], -32% in test [8], -29% in test [5] and -24% in [6].

Take `c1ccc(-c2nc3n(c2-c2ccccc2)CCS3)cc1`: the Change is given as -4% in test [15]; -7% in test [16]; -9% in [17]; -4% in test [18]; -12% in [19].

In the case of `COc1ccc(-c2nc(C(F)(F)F)[nH]c2-c2ccc(OC)cc2)cc1` [FLUMIZOLE], the Change is recorded as 3% in [21], -48% in test [22], -47% in test [23] and -28% in [27]. Further, the ED25 was determined as 0.45 mg/kg in test [24], 0.78 mg/kg in test [25] and 11 mg/kg in test [26].

As to `COc1ccc(-c2nc3n(c2-c2ccc(OC)cc2)CCS3)cc1`, the Change in [28] is recorded as 156%; in test [14], 211%; in test [15], -21%; in [29], 1.2%; in test [30], -3.7%; in [31], -58%. Further, the Change is recorded as -63% in test [17], -34% in test [18], -24% in test [19] and 211% in [35]. Moreover, the ED25 was 24.4 mg/kg in [32], 32.9 mg/kg in test [33] and 18.7 mg/kg in test [34].

With `CSc1ccc(-c2nc3n(c2-c2ccc(SC)cc2)CCS3)cc1`, the Change in [14] was 73%; in [15], -38%; in test [17], -33%; in test [18], -36%; in [19], -25%.

As to `FC(F)(F)c1ccc(-c2nc3n(c2-c2ccc(C(F)(F)F)cc2)CCS3)cc1`, the Change is reported as 89% in [14]; 1% in [15]; 4% in test [16]; 12% in test [18]; 0% in test [19].

As for `COc1cccc(-c2nc3n(c2-c2cccc(OC)c2)CCS3)c1`, the Change is 166% in test [14]; -16% in test [15]; -3% in [16]; -4% in test [18]; 0% in test [19].

Consider `COc1cccc(-c2nc3n(c2-c2cccc(OC)c2)CC[S+]3[O-])c1` (stereo not given), for which the Change in test [4] was found to be 59%; in [36], 9%; in [9] it was 4%; in test [37], 7%.

Consider `C[S+]([O-])c1ccc(-c2nc3n(c2-c2ccc([S+](C)[O-])cc2)CC[S+]3[O-])cc1` (stereo not given), for which the Change in test [38] is recorded as 38%; in test [8] it was -47%; in test [5], -44%; in test [6] it was -27%; in test [39], 10%.
